Measurements: ChEMBL document CHEMBL3525987, “Assessment of exposure of metabolites in preclinical species and humans at steady state from the single-dose radiolabeled absorption, distribution, metabolism, and excretion studies: a case study” (Drug Metab Dispos, 2012)

Columns and labels:
Rattus norvegicus [1] = assay: Toxicity in female Sprague-Dawley rat treated with [14C]lixivaptan at 10 mg/kg, po administered as single dose via gavage; assay type: organism-based; parameters: dose 10 mg/kg, dosed compound name [14C]lixivaptan, route oral; conditions: in vivo
Canis familiaris [2] = assay: Drug level in beagle dog plasma treated with [14C]lixivaptan at 10 mg/kg, po administered as single dose measured after 2 hrs by liquid scintillation counting; assay type: ADME, organism-based, Canis lupus familiaris; parameters: dose 10 mg/kg, dosed compound name [14C]lixivaptan, route oral; conditions: in vivo
Summary of the method: (§1)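 Four male beagles fasted 18 h were gavaged once with [14C]lixivaptan at 10 mg/kg (2 ml/kg). The 5.0 mg/ml suspension was in deionized water with pluronic F68 (1.04 µCi/mg). Jugular K2EDTA plasma was taken at 2, 8 and 24 h and extracted twice with 2 volumes of acetonitrile. Profiling used C18 radio-HPLC (ammonium formate/acetonitrile gradient) with on-line flow scintillation detection. Each peak is reported as percent of plasma radioactivity.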

Canis familiaris [3] = assay: Drug level in beagle dog plasma treated with [14C]lixivaptan at 10 mg/kg, po administered as single dose measured after 24 hrs by liquid scintillation counting; assay type: ADME, organism-based, Canis lupus familiaris; parameters: dose 10 mg/kg, dosed compound name [14C]lixivaptan, route oral; conditions: in vivo; summary of the method: as §1
Rattus norvegicus [4] = assay: Drug level in female Sprague-Dawley rat plasma treated with [14C]lixivaptan at 10 mg/kg, po administered as single dose via gavage measured after 24 hrs by liquid scintillation counting; assay type: ADME, organism-based; parameters: dose 10 mg/kg, dosed compound name [14C]lixivaptan, route oral; conditions: in vivo
Summary of the method: (§2)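 Sprague-Dawley rats (9/gender) were fasted 18 h and gavaged once with [14C]lixivaptan at 10 mg/kg (10 ml/kg), about 29.8 µCi/mg, suspended in deionized water with pluronic F68. Plasma came by cardiac puncture under isoflurane at 1, 8 and 24 h (3/gender/time) and was extracted twice with 2 volumes of acetonitrile. C18 radio-HPLC with a flow scintillation detector gave percent of plasma radioactivity per peak.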

Rattus norvegicus [5] = assay: Toxicity in male Sprague-Dawley rat treated with [14C]lixivaptan at 10 mg/kg, po administered as single dose via gavage; assay type: organism-based; parameters: dose 10 mg/kg, dosed compound name [14C]lixivaptan, route oral; conditions: in vivo
Canis familiaris [6] = assay: Toxicity in beagle dog treated with [14C]lixivaptan at 10 mg/kg, po administered as single dose via gavage; assay type: organism-based, Canis lupus familiaris; parameters: dose 10 mg/kg, dosed compound name [14C]lixivaptan, route oral; conditions: in vivo
Rattus norvegicus [7] = assay: Drug level in male Sprague-Dawley rat plasma treated with [14C]lixivaptan at 10 mg/kg, po administered as single dose via gavage measured after 1 hr by liquid scintillation counting; assay type: ADME, organism-based; parameters: dose 10 mg/kg, dosed compound name [14C]lixivaptan, route oral; conditions: in vivo
Summary of the method: (§3)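 Single oral gavage of [14C]drug (10 mg/kg, 10 ml/kg) as suspension in deionized water with pluronic F68, ~29.8 µCi/mg; SD rats fasted 18 h, fed 4 h post-dose. Blood by cardiac puncture under isoflurane, 3 rats/time/gender, into K2EDTA at 1, 8, 24 h; plasma extracted twice with 2 vol acetonitrile, radio-HPLC on C18 with flow radioactivity detection, expressed as % plasma radioactivity.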

Canis familiaris [8] = assay: Drug level in beagle dog plasma treated with [14C]lixivaptan at 10 mg/kg, po administered as single dose measured after 8 hrs by liquid scintillation counting; assay type: ADME, organism-based, Canis lupus familiaris; parameters: dose 10 mg/kg, dosed compound name [14C]lixivaptan, route oral; conditions: in vivo; summary of the method: as §1
Rattus norvegicus [9] = assay: Drug level in female Sprague-Dawley rat plasma treated with [14C]lixivaptan at 10 mg/kg, po administered as single dose via gavage measured after 1 hr by liquid scintillation counting; assay type: ADME, organism-based; parameters: dose 10 mg/kg, dosed compound name [14C]lixivaptan, route oral; conditions: in vivo; summary of the method: as §2
Rattus norvegicus [10] = assay: Drug level in female Sprague-Dawley rat plasma treated with [14C]lixivaptan at 10 mg/kg, po administered as single dose via gavage measured after 8 hrs by liquid scintillation counting; assay type: ADME, organism-based; parameters: dose 10 mg/kg, dosed compound name [14C]lixivaptan, route oral; conditions: in vivo; summary of the method: as §3
Homo sapiens [11] = assay: Cmax in human treated with [14C]lixivaptan at 100 mg, po qd for 7 days; assay type: ADME, organism-based; parameters: dose 100 mg, route oral, dosed compound name [14C]lixivaptan; conditions: in vivo, 168 h
Rattus norvegicus [12] = assay: Drug level in male Sprague-Dawley rat plasma treated with [14C]lixivaptan at 10 mg/kg, po administered as single dose via gavage measured after 24 hrs by liquid scintillation counting; assay type: ADME, organism-based; parameters: dose 10 mg/kg, dosed compound name [14C]lixivaptan, route oral; conditions: in vivo; summary of the method: as §3
Homo sapiens [13] = assay: AUC (0 to 24 hrs) in human treated with [14C]lixivaptan at 100 mg, po administered as single dose; assay type: ADME, organism-based, Plasma; parameters: time < 24 hr, dose 100 mg, route oral, dosed compound name [14C]lixivaptan; conditions: in vivo
Summary of the method: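 Healthy young men fasted 10 h and took one oral dose of [14C]lixivaptan, 100 mg (200 µCi) as two capsules with water, eating 4 h later. Plasma from each subject at 0.5, 2, 4, 8, 12, 24 and 36 h was acetonitrile-extracted and profiled by C18 radio-HPLC (formic acid/acetonitrile gradient) with flow detection. Component concentrations were % of radioactivity × total plasma radioactivity, giving AUC0-24 in ng-equiv.h/ml.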

Homo sapiens [14] = assay: Drug level in human plasma treated with [14C]lixivaptan at 100 mg, po administered as single dose measured after 24 hrs by liquid scintillation counting; assay type: ADME, organism-based; parameters: dosed compound name [14C]lixivaptan; conditions: in vivo
Summary of the method: (§4)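 Healthy male volunteers fasted ≥10 h, given single oral 100 mg (200 µCi) [14C]drug as two 50-mg capsules with 250 ml water. Plasma (from ~50 ml blood) at 0.5, 2, 4, 8, 12, 24, 36 h, profiled per subject. Acetonitrile extraction, C18 radio-HPLC with 0.2% formic acid acetonitrile/water gradient, on-line radioactivity detection as % plasma radioactivity; ng-equiv/ml from % × total radioactivity.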

Homo sapiens [15] = assay: Drug level in human plasma treated with [14C]lixivaptan at 100 mg, po administered as single dose measured after 0.5 hrs by liquid scintillation counting; assay type: ADME, organism-based; parameters: dosed compound name [14C]lixivaptan; conditions: in vivo; summary of the method: as §4
Homo sapiens [16] = assay: Drug level in human plasma treated with [14C]lixivaptan at 100 mg, po administered as single dose measured after 8 hrs by liquid scintillation counting; assay type: ADME, organism-based; parameters: dosed compound name [14C]lixivaptan; conditions: in vivo; summary of the method: as §4
Canis familiaris [17] = assay: AUC (0 to 24 hrs) in beagle dog treated with [14C]lixivaptan at 10 mg/kg, po administered as single dose; assay type: ADME, organism-based, Canis lupus familiaris, Plasma; parameters: time < 24 hr, dose 10 mg/kg, dosed compound name [14C]lixivaptan, route oral; conditions: in vivo
Homo sapiens [18] = assay: Drug concentration at steady state in human treated with [14C]lixivaptan at 100 mg, po qd for 7 days by LC/MS/MS analysis; assay type: ADME, organism-based; parameters: dosed compound name Lixivaptan; conditions: in vivo, 168 h
Summary of the method: (§5)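 Phase 1 human study with lixivaptan 100 mg orally once daily and blood taken on the final day. Parent and two abundant metabolites were quantified in plasma with a validated LC-MS/MS assay.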

Homo sapiens [19] = assay: Drug level in human plasma treated with [14C]lixivaptan at 100 mg, po administered as single dose measured after 2 hrs by liquid scintillation counting; assay type: ADME, organism-based; parameters: dosed compound name [14C]lixivaptan; conditions: in vivo; summary of the method: as §4
Rattus norvegicus [20] = assay: AUC (0 to 24 hrs) in male Sprague-Dawley rat treated with [14C]lixivaptan at 10 mg/kg, po administered as single dose via gavage; assay type: ADME, organism-based, Plasma; parameters: time < 24 hr, dose 10 mg/kg, dosed compound name [14C]lixivaptan, route oral; conditions: in vivo; summary of the method: as §2
Homo sapiens [21] = assay: Drug level in human plasma treated with [14C]lixivaptan at 100 mg, po administered as single dose measured after 12 hrs by liquid scintillation counting; assay type: ADME, organism-based; parameters: dosed compound name [14C]lixivaptan; conditions: in vivo; summary of the method: as §4
Homo sapiens [22] = assay: Drug level in human plasma treated with [14C]lixivaptan at 100 mg, po administered as single dose measured after 36 hrs by liquid scintillation counting; assay type: ADME, organism-based; parameters: dosed compound name [14C]lixivaptan; conditions: in vivo; summary of the method: as §4
Homo sapiens [23] = assay: Drug level in human plasma treated with [14C]lixivaptan at 100 mg, po administered as single dose measured after 4 hrs by liquid scintillation counting; assay type: ADME, organism-based; parameters: dosed compound name [14C]lixivaptan; conditions: in vivo; summary of the method: as §4
Homo sapiens [24] = assay: AUC in human treated with [14C]lixivaptan at 100 mg, po qd for 7 days; assay type: ADME, organism-based, Plasma; parameters: dosed compound name [14C]lixivaptan; conditions: in vivo, 168 h
[25] = Retention time of the compound by HPLC analysis; assay type: physicochemical; parameters: dosed compound name [14C]lixivaptan
Homo sapiens [26] = assay: AUC at steady state in human treated with [14C]lixivaptan at 100 mg, po qd for 7 days by LC/MS/MS analysis; assay type: ADME, organism-based, Plasma; parameters: dosed compound name Lixivaptan; conditions: in vivo, 168 h; summary of the method: as §5
Rattus norvegicus [27] = assay: Drug level in male Sprague-Dawley rat plasma treated with [14C]lixivaptan at 10 mg/kg, po administered as single dose via gavage measured after 8 hrs by liquid scintillation counting; assay type: ADME, organism-based; parameters: dose 10 mg/kg, dosed compound name [14C]lixivaptan, route oral; conditions: in vivo; summary of the method: as §3
Rattus norvegicus [28] = assay: AUC (0 to 24 hrs) in female Sprague-Dawley rat treated with [14C]lixivaptan at 10 mg/kg, po administered as single dose via gavage; assay type: ADME, organism-based, Plasma; parameters: time < 24 hr, dose 10 mg/kg, dosed compound name [14C]lixivaptan, route oral; conditions: in vivo; summary of the method: as §2

| Compound | Activity (Rattus norvegicus [1]) | Compound recovery (Canis familiaris [2]) [%] | Compound recovery (Canis familiaris [3]) [%] | Compound recovery (Rattus norvegicus [4]) [%] | Activity (Rattus norvegicus [5]) | Activity (Canis familiaris [6]) | Compound recovery (Rattus norvegicus [7]) [%] | Compound recovery (Canis familiaris [8]) [%] | Compound recovery (Rattus norvegicus [9]) [%] | Compound recovery (Rattus norvegicus [10]) [%] | Cmax (Homo sapiens [11]) [ng/mL] | AUC (Homo sapiens [13]) [ng.Eq.hr/ml] | Compound recovery (Homo sapiens [14]) [%] | Compound recovery (Homo sapiens [15]) [%] | Compound recovery (Homo sapiens [16]) [%] | Compound recovery (Homo sapiens [19]) [%] | Compound recovery (Homo sapiens [21]) [%] | Compound recovery (Homo sapiens [22]) [%] | Compound recovery (Homo sapiens [23]) [%] | Retention_time [25] [min] | also measured |
| --- | --- | --- | --- | --- | --- | --- | --- | --- | --- | --- | --- | --- | --- | --- | --- | --- | --- | --- | --- | --- | --- |
| Cc1ccc(F)cc1C(=O)Nc1ccc(C(=O)N2CC3C=CC(=O)N3Cc3ccccc32)c(Cl)c1 (stereo not given) | Non-toxic | 19.4 | 3.9 | 2.6 | Non-toxic | Non-toxic | 5.4 | 11.1 | 36.2 | 25.2 |  |  |  |  |  |  |  |  |  |  |  |
| Cc1ccc(F)cc1C(=O)Nc1ccc(C(=O)Nc2ccccc2C(=O)O)c(Cl)c1 | Non-toxic | 15.3 | 38.7 | 97.4 | Non-toxic | Non-toxic | 58.5 | 29.7 | 9 | 42.4 | 278 | 5180 | 38.8 | 1.5 | 28.4 | 12.6 | 30.1 | 35.2 | 19.6 | 24.5 | Compound recovery (Rattus norvegicus [12]): 67.8%; AUC (Canis familiaris [17]): 22400 ng.Eq.hr/ml; Css (Homo sapiens [18]): 658 ng/mL; AUC (Rattus norvegicus [20]): 32100 ng.Eq.hr/ml; AUC (Homo sapiens [24]): 5180 ng·h/mL; AUCss (Homo sapiens [26]): 6610 ng·h/mL; Compound recovery (Rattus norvegicus [27]): 73.9%; AUC (Rattus norvegicus [28]): 11100 ng.Eq.hr/ml |
| Cc1ccc(F)cc1C(=O)Nc1ccc(C(=O)Nc2ccccc2Cn2cccc2C(=O)O)c(Cl)c1 | Non-toxic |  |  |  | Non-toxic | Non-toxic |  |  |  |  | 290 | 2680 | 11 | 4.1 | 12.2 | 16.5 | 11.2 | 7.6 | 16.8 | 23.3 | Css (Homo sapiens [18]): 454 ng/mL; AUC (Homo sapiens [24]): 2680 ng·h/mL; AUCss (Homo sapiens [26]): 3040 ng·h/mL |
| Cc1ccc(F)cc1C(=O)Nc1ccc(C(=O)N2Cc3cccn3C(O)c3ccccc32)c(Cl)c1 (stereo not given) |  |  |  |  |  |  |  |  |  |  |  |  | 4.2 | 2.7 | 2.1 | 2.2 | 1.6 | 3.8 | 2.4 | 25.2 |  |
| Cc1ccc(F)cc1C(=O)Nc1ccc(C(=O)N2C=C3CCC(=O)N3Cc3ccccc32)c(Cl)c1 |  |  |  |  |  |  |  |  |  |  |  | 268 | 2.1 | 0.6 | 2.4 | 1.5 | 2.1 |  | 2.5 | 20.2 |  |
